We go through 95 compounds from ChEMBL document CHEMBL4513216, “Probing the Open Global Health Chemical Diversity Library for Multistage-Active Starting Points for Next-Generation Antimalarials” (ACS Infect Dis, 2020).

This series is described as follows: Toxicity liver stage against HepG2, at 10uM. The conditions noted are these: human, HepG2-A16-CD81EGFP cells; read-out: INHIBITION
It is filed as cell-based. Further details: test concentration 10 uM, cell line HepG2-A16-CD81EGFP. In a few lines: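 Uninfected HepG2-A16-CD81EGFP cells, 3 × 10^3 per well, 1536-well, plated on prespotted compound at 10 μM final, parasite-free screening media added to match infected plates; puromycin 10 μM positive, DMSO 0.5% negative; run in parallel with 48 h PbLuc assay at 37 °C, 5% CO2; viability by CellTiter-Glo luminescence, normalized to controls.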

Consider `Fc1cccc(Cl)c1CN1CCn2c(nnc2C2CC2)C1`, for which the cytotoxicity at 10 µM was determined as 8.7%.
Under `Cc1ccc(CN2CC[C@H]3CO[C@H](CN(C)C)[C@H]3C2)o1` stands -114%; under `CCOc1ccc(SCCNS(=O)(=O)CC)cc1`, 2.71%; under `Cc1cccc(N(CCC(N)=O)C(=O)c2ccnc(C)n2)c1`, -8.47%.
On to `CC(=O)c1cc(Br)cc(F)c1OCC(=O)NC(C)C`, for which the cytotoxicity at 10 µM was -9.46%.
To `CC(C)(C)CNC(=O)c1ccc(C(=O)O)nc1` belongs 10.4%; to `Cc1nc2c(c(C)c1CC(=O)Nc1ccc(Cl)cc1)c(=O)[nH]n2C`, -2.85%.
In the case of `Cc1nc([C@H]2C[C@H]3CN(C(=O)c4ccoc4C)CC[C@@H]3O2)no1`, the cytotoxicity at 10 µM was 0.369%.
Under `CC(C)NC(=O)NC[C@H]1OC[C@@H](NCc2ccc(F)cc2)[C@@H]1O` stands 2.07%; under `Cc1cc(S(=O)(=O)N2CCCc3cc(F)c(F)cc32)sc1C(=O)O`, -11.9%.
As to `C[C@@H]1CN(S(=O)(=O)N2CCOCC2)C[C@@]1(O)C1CC1`, the cytotoxicity at 10 µM came out at 5.91%.
Under `CS(=O)(=O)c1snnc1C1CCN(Cc2cccc(O)c2)CC1` stands -8.91%.
`O=c1c(NCCNCCO)c(N2CCN(c3ccc(F)cc3)CC2)c1=O`: the cytotoxicity at 10 µM was -5.46%.
Under `Cc1cc(COC(=O)[C@@H]2Cc3ccccc3CN2S(C)(=O)=O)no1` stands -9.87%; under `Cc1ccc(CN2CCN(c3ccc(F)cn3)CC2=O)cc1C`, -4.4%.
Regarding `Cc1cc(CCC(=O)NCc2ncc[nH]2)ccc1Br`, the cytotoxicity at 10 µM was -18.1%.
For the compound `COc1ccc(NC(=O)Cn2nc(C)c(C)cc2=O)cc1OC`, the cytotoxicity at 10 µM is -20.4%.
On to `Cc1ccc2c(c1)C1(CCN(C(N)=O)CC1)CN2CC1CC1`, for which the cytotoxicity at 10 µM was -109%.
`Cc1ccc(CC(=O)N2CCOCC2c2ncon2)cc1` (stereo not given): the cytotoxicity at 10 µM is -2.03%.
Consider `CCOc1ccc(CN(C)C2CCN(c3cc(C)nn3C)C2=O)cc1` (stereo not given), for which the cytotoxicity at 10 µM was 1.66%.
Take `C[C@]1(O)CN(Cc2ncc[nH]2)CC[C@@H]1Oc1cccc(F)c1`: the cytotoxicity at 10 µM is -6.8%.
To `CCC(=O)N1CC[C@@H]2[C@H](CC1)N(Cc1cccc(C)n1)CCS2(=O)=O` belongs -1.31%; to `Cc1ccc2c(n1)N(CC1CC1)CCN(Cc1cnn(C)c1)C2`, -2.91%.
As to `CC(C)C(=O)NC1COC2(CCN(Cc3cccnc3)CC2)C1` (stereo not given), the cytotoxicity at 10 µM came to 2.11%.
To `CN(C)C(=O)C1(CCCc2ccccn2)CCN1Cc1nccn1C` (stereo not given) belongs 8.08%.
As for `CC(C)C1CN(Cc2cnc(N(C)C)nc2)CCCN1CC1CC1` (stereo not given), the cytotoxicity at 10 µM is -6%.
Take `OC(COCc1ccco1)CN1CCC(Cn2cccn2)CC1` (stereo not given): the cytotoxicity at 10 µM was -1.73%.
To `Cc1nnc2n1CCN(CCC(=O)Nc1sccc1C#N)C2` belongs -2.28%; to `CC(C)N1CCN(S(=O)(=O)c2ncn(C)c2Cl)CC1`, 13.9%.
`Cc1noc([C@@H]2C[C@H]3OCC[C@H]3N(Cc3ccoc3)C2)n1`: the cytotoxicity at 10 µM was -71.4%.
`O=C(c1ccc2[nH]cnc2c1)N1CCC(Oc2ccccn2)CC1`: the cytotoxicity at 10 µM turned out to be 1.59%.
For `CC(SCC(=O)NC(N)=O)c1ccc(Cl)cc1` (stereo not given), the cytotoxicity at 10 µM was 4.86%.
With `N#Cc1ccc2c(c1)CN(C(=O)c1nc[nH]n1)C2c1cnco1` (stereo not given), the cytotoxicity at 10 µM was -2.6%.
To `O=C(CCCn1ccnc1)NC1CCCN(c2ccccc2Cl)C1` (stereo not given) belongs 4.86%; to `O=C(CCN1CCOC(CNc2cccnn2)C1)NC1CCCCC1` (stereo not given), 3.09%.
For `Cc1cnc(N2CCN3C[C@H](OCc4cccc(C)n4)C[C@H]3C2)nc1`, the cytotoxicity at 10 µM was -1.25%.
To `Cn1ccc(CN2CCCN(c3nccs3)CC2)cc1=O` belongs 0.0833%; to `O=C(c1ccc2cccc(F)c2n1)N1CCN(CCn2cccc2)CC1`, 13.5%; to `Cc1ccc(CN(C)C(=O)c2n[nH]c(N)c2-c2ccccc2)o1`, -4.81%.
To `CC1(C)CN(C(=O)c2cnc(-c3ccccn3)nc2)CC[C@]1(C)O` belongs -2.52%.
With `COc1ncccc1C(=O)N1CC[C@]2(C[C@@H](Oc3cccnc3)CO2)C1`, the cytotoxicity at 10 µM came out at 4.43%.
For `Cc1ccc(-c2nc(CN3CCn4c(C)nnc4C3)cs2)o1`, the cytotoxicity at 10 µM was -19.2%.
For the compound `CCN(Cc1cnn(C)c1)S(=O)(=O)c1ccc(NC(=O)C(C)(C)C)cc1`, the cytotoxicity at 10 µM was 0.165%.
As for `CC(CCn1cccn1)Nc1ccc(-c2nccn2C)nn1` (stereo not given), the cytotoxicity at 10 µM was found to be 1.39%.
Consider `Cc1nc(C2CCCN(C(=O)CCCn3ccnc3C)C2)no1` (stereo not given), for which the cytotoxicity at 10 µM was -13.4%.
As to `Cn1ccnc1CNC(=O)c1cncc(C2CCNCC2)n1`, the cytotoxicity at 10 µM was determined as 1.81%.
`CN(C)Cc1cnc(CC2CCN(CCc3ccccc3)CC2)cn1`: the cytotoxicity at 10 µM is -6.07%.
As to `O=C(COCC1CC1)N1CCCC1c1nc(-c2ccccc2F)c[nH]1` (stereo not given), the cytotoxicity at 10 µM is -0.025%.
On to `COc1ccc(-c2cn3c(n2)CO[C@@H](CNCc2ccccn2)C3)cc1`, for which the cytotoxicity at 10 µM was -11.8%.
Consider `COc1ccc(OC)c(C2CCN(C(=O)C3CCC(O)CC3)C2)c1` (stereo not given), for which the cytotoxicity at 10 µM is -1.65%.
Turning to `CC(=O)NCc1cccc(-n2ccnc2-c2cccc(C(=O)O)c2)c1`, the cytotoxicity at 10 µM was -2.29%.
On to `NS(=O)(=O)c1cc(C(=O)N2CCCC(n3ccnc3)C2)cs1` (stereo not given), for which the cytotoxicity at 10 µM is -11.3%.
In the case of `O=C1NCC2(CCCN(C(=O)c3ccc4c(c3)CCO4)C2)O1` (stereo not given), the cytotoxicity at 10 µM amounted to 2.32%.
As for `CNC(=O)CCc1cc(C2CCNCC2)nc(C)n1`, the cytotoxicity at 10 µM was -6.41%.
To `Cc1nc(CCC(=O)N2Cc3cnc(-c4ccccc4)nc3C2)n[nH]1` belongs -0.227%; to `CN1CCN(CCCNC(=O)C2CCCCC2)CC1`, -1.82%; to `CCN(CC)S(=O)(=O)N1C[C@@H](c2ccccc2)[C@H]2[C@H]1CCCCCN2C`, -10.4%.
Under `OCCN1CCCC(c2nccnc2Oc2ccc(F)cc2)C1` (stereo not given) stands 25.6%; under `CN(CC(=O)NCCC#N)C(c1ccccc1)c1ccc(F)cc1` (stereo not given), -4.34%.
With `COc1ccc(N2CCCN(C(=O)Cc3csc(C)n3)CC2)cc1`, the cytotoxicity at 10 µM came to 3.91%.
For `Cc1ccc(N2CCC3(CCN(C(=O)c4ccnnc4)CC3)CC2)nn1`, the cytotoxicity at 10 µM turned out to be 3.94%.
As to `CNC(=O)c1nnc2ccc(N3CCOCC3)cc2n1`, the cytotoxicity at 10 µM amounted to 6.86%.
Take `CSCC(C)(O)CNC(=O)c1ccc(F)cc1Br` (stereo not given): the cytotoxicity at 10 µM was 0.369%.
In the case of `CC(=O)c1cc2c(=O)[nH]c(=O)n(C)c2nc1C`, the cytotoxicity at 10 µM was -2.89%.
On to `O=C(c1n[nH]cc1Cl)N1CCSCC1`, for which the cytotoxicity at 10 µM is 4.51%.
Consider `CC1(c2ncc(CN(CC(=O)O)Cc3ccccc3)cn2)CCCCO1` (stereo not given), for which the cytotoxicity at 10 µM is -3.73%.
Regarding `CN(C)CCN(Cc1ccccn1)C(=O)Nc1cccc(F)c1`, the cytotoxicity at 10 µM was determined as 8.94%.
As to `CN(C)CCN1CC2(CCCN(c3ncc(Cl)cc3F)C2)CCC1=O` (stereo not given), the cytotoxicity at 10 µM is -13.6%.
In the case of `O=C(NC[C@]1(O)CN(Cc2ccccc2F)C[C@H]1O)c1ccccn1`, the cytotoxicity at 10 µM amounted to 1.15%.
Consider `COc1cccc(CN(C)Cc2ccccc2C#N)c1OC`, for which the cytotoxicity at 10 µM was -5.92%.
`Cc1nccc([C@H]2C[C@@H]3CCN(C(=O)c4c(C)noc4C)C[C@H]3O2)n1`: the cytotoxicity at 10 µM was -83.3%.
As to `CC(=O)N(Cc1noc(C2CC2)n1)C1CCN(Cc2ccncc2)C1` (stereo not given), the cytotoxicity at 10 µM is -13.8%.
As for `Cc1nc(CN2CCN(c3ccc4nncn4n3)C(C)C2)oc1C` (stereo not given), the cytotoxicity at 10 µM was -2.91%.
Take `O=C([C@@H]1CC[C@@H]2[C@@H](CCN2Cc2ccoc2)O1)N1CCCC1`: the cytotoxicity at 10 µM was -10.2%.
With `COc1ccccc1OC1CCN(C(=O)CCCn2ccnc2)CC1`, the cytotoxicity at 10 µM was -183%.
`Cc1cnc(N2Cc3cnn(Cc4ccc(F)cc4)c3C2)nc1N(C)C`: the cytotoxicity at 10 µM was 6.02%.
Regarding `CCN1CC(C(=O)N2CCN(c3cnn(C)c(=O)c3)CC2)CCC1=O` (stereo not given), the cytotoxicity at 10 µM amounted to 0.508%.
On to `Cc1cc(NC(=O)NCc2nncn2C)ccc1OC(C)C`, for which the cytotoxicity at 10 µM came out at 6.23%.
As for `CCN(C(=O)Nc1nccs1)C(C)c1cccc(O)c1` (stereo not given), the cytotoxicity at 10 µM is -2.11%.
To `NC(=O)NCC(=O)N1CCC2(CC1)c1ccccc1CC2O` (stereo not given) belongs 4.22%; to `CCc1nnc(Nc2cc(C)nc(C3CN(C(=O)C(C)C)CCO3)c2)s1` (stereo not given), 7.25%; to `COc1ccc(C2CCCN2C(=O)NCCn2ccnc2)cc1` (stereo not given), -9.13%.
Turning to `Cc1noc(C)c1CN1CCCC2(CCN(C(=O)CC3CC3)C2)C1` (stereo not given), the cytotoxicity at 10 µM turned out to be 7.71%.
As for `CN(C)c1cc(C2CCCN(S(=O)(=O)c3cn[nH]c3)C2)ccn1` (stereo not given), the cytotoxicity at 10 µM is -0.24%.
Take `Cc1cc(C(=O)O)ccc1NS(=O)(=O)c1c(C)nn(C(C)C)c1C`: the cytotoxicity at 10 µM stood at 5.31%.
In the case of `CC(C)c1cc(C2CCCN2C(=O)c2cn3ccsc3n2)no1` (stereo not given), the cytotoxicity at 10 µM was -2.33%.
Turning to `COc1cc2nc(C)n(CC(=O)NCCC(C)C)c(=O)c2cc1OC`, the cytotoxicity at 10 µM was -3.79%.
Under `N#CCCN(CCC#N)Cc1ccc(Br)c2cccnc12` stands 1.73%; under `Cn1nc(CNC(=O)CC#N)c2c1CN(CC1CC1)CC2`, 7.4%; under `COc1ccc(COCC(O)CNC(=O)c2cnc(C)cn2)cc1` (stereo not given), -2%.
Under `Cc1n[nH]c(C)c1NC(=O)NCc1cc[nH]n1` stands -5.18%; under `COCC(=O)N1CCc2[nH]nc(-c3ccc4c(c3)OCO4)c2C1`, -137%.
Under `CC(CN1CCOCC1)NCC1CCN(c2cnn(C)c(=O)c2)CC1` (stereo not given) stands -9.93%.
On to `CCCNC(=O)Cn1nc(C)c2cnn(C(C)(C)C)c2c1=O`, for which the cytotoxicity at 10 µM was -3.57%.
Regarding `CSCCCN1CCC[C@]2(C(=O)O)CN(c3cnccn3)CC[C@@H]12`, the cytotoxicity at 10 µM is 8.26%.
